Data on 38 molecules can be found in ChEMBL document CHEMBL1150358, “Substituted benzyl-pyrimidines targeting thymidine monophosphate kinase of Mycobacterium tuberculosis: synthesis and in vitro anti-mycobacterial activity” (Bioorg Med Chem, 2008).

Series [1] addresses T1, Thymidylate kinase (Mycobacterium tuberculosis, UniProt P9WKE1).
T1 sequence (P9WKE1 whole entry): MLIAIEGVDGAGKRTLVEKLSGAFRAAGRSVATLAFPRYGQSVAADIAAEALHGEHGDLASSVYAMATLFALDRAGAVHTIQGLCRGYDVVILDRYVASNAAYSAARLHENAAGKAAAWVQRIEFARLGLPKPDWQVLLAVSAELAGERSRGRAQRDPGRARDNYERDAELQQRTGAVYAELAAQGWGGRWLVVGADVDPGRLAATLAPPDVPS
As to the kind of experiment: Inhibition of Mycobacterium tuberculosis recombinant TMPK.

For series [2], the system named is Vero. As to the kind of experiment: Cytotoxicity against african green monkey Vero cells by MTT assay at 400 ug/ml after 72 hrs. The format is cell-based. As to conditions: chlorocebus sabaeus. The method in brief: (§1)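 Vero cells in DMEM with 10% fetal calf serum plus penicillin/streptomycin; seeded 6 × 10^3 cells/mL, exposed to compounds (range 5–400 µg/mL) 72 h at 37 °C, 5% CO2; MTT 7.5 mg/mL added 4 h, formazan dissolved in 10% SDS/0.01 M HCl, OD 550/570 nm; duplicate, untreated cells as control.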
Background: Tetrazolium dyes change colour on reduction, which living cells bring about.

Series [3] deals with T2, Thymidylate kinase (Mycobacterium tuberculosis) (UniProt P9WKE1).
T2 sequence (whole entry): T1 sequence (P9WKE1 whole entry)
Put plainly: Inhibition of Mycobacterium tuberculosis recombinant TMPK upto 2 mM.

Series [4] has as its target T3, Thymidylate kinase (Homo sapiens, UniProt P23919).
T3 sequence (P23919 whole entry): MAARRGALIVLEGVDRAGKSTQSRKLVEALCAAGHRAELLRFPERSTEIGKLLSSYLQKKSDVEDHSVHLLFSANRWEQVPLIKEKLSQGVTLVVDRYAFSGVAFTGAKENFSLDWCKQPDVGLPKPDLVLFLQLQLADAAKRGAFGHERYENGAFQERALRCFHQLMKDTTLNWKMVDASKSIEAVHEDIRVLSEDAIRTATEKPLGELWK
Put plainly: Inhibition of human TMPK.

Series [5] is described as follows: Selectivity index, ratio of Ki for human TMPK to Ki for Mycobacterium tuberculosis recombinant TMPK. In a few lines: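 Selectivity index computed as Ki human TMPK divided by Ki M. tuberculosis TMPK, each Ki from recombinant enzyme assays with ATP and dTMP, mean of three assays.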
Series [6] has as its target T4, Thymidylate kinase (Homo sapiens) (UniProt P23919).
T4 sequence (whole entry): T3 sequence (P23919 whole entry)
Put plainly: Inhibition of human TMPK upto 2 mM.

Series [7] deals with Vero. As to the kind of experiment: Cytotoxicity against african green monkey Vero cells by MTT assay at 100 ug/ml after 72 hrs. The format is cell-based. Particulars: chlorocebus sabaeus. In a few lines:
as §1

The target of series [8] is T2, Thymidylate kinase (Mycobacterium tuberculosis). As to the kind of experiment: Inhibition of Mycobacterium tuberculosis recombinant TMPK upto 0.2 mM.

Structures are written as SMILES. Calls of active or inactive are those of the source. The rule behind the calls is not given here.

With `O=C(O)CCCCCc1ccc(Cn2cc(Cl)c(=O)[nH]c2=O)cc1`, at Thymidylate kinase [1], the Ki (as a rule, a dissociation constant, usually derived from enzyme kinetics or from competition with a known ligand) came out at 23 µM. In addition, in the series with Vero [2], the Activity result is given as “Non-toxic”.
In the case of `Cc1cn(Cc2ccc(/C=C/C(=O)O)cc2)c(=O)[nH]c1=O`, the outcome in series [3] was inactive. Further, the Activity result in the series with Vero [2] is on record as “Non-toxic”.
For `Cc1cn(Cc2ccc(/C=C/CC(=O)O)cc2)c(=O)[nH]c1=O`, at Thymidylate kinase [1], the Ki was 39 µM. Moreover, the Activity result in the series on Vero [2] is “Non-toxic”.
As to `O=C(O)CCCc1ccc(Cn2ccc(=O)[nH]c2=O)cc1`, at Thymidylate kinase [1], the inhibition constant (Ki) was 202 µM. In addition, in the series with Vero [2], the Activity result is “Non-toxic”.
Consider `O=c1[nH]c(=O)n([C@H]2C[C@H](O)[C@@H](CO)O2)cc1Br` [BROXURIDINE], for which the results for the Ki at Thymidylate kinase [1] and on Thymidylate kinase [4] were 5 µM and 214 µM, respectively. Besides, in series [5], the Ratio Ki stood at 43. The Activity entry in the series on Vero [2] was “Non-toxic”.
On to `NC(=O)CCCc1ccc(Cn2cc(Cl)c(=O)[nH]c2=O)cc1`, for which the inhibition constant Ki at Thymidylate kinase [1] is 39 µM. Further, in series [6], the outcome was inactive. The Activity in the series on Vero [7] came out at 10%.
Turning to `Cc1cn([C@@H]2O[C@H](CO)[C@@H](O)[C@H]2O)c(=O)n(Cc2ccccc2)c1=O`, the inhibition constant Ki at Thymidylate kinase [1] amounted to 75 µM.
Take `O=C(O)CCCc1ccc(Cn2cc(Br)c(=O)[nH]c2=O)cc1`: the inhibition constant Ki was determined as 10 µM on Thymidylate kinase [1] and 293 µM at Thymidylate kinase [4]. Moreover, the Ratio Ki in series [5] was found to be 29. For the same molecule, the Activity with Vero [7] is listed as 14%.
In the case of `Cc1cn(Cc2ccc(CCC(N)=O)cc2)c(=O)[nH]c1=O`, at Thymidylate kinase [1], the Ki worked out at 89 µM. The Activity result in the series on Vero [2] is recorded as “Non-toxic”.
Consider `Cc1cn(Cc2ccc(CCCCC(=O)O)cc2)c(=O)[nH]c1=O`, for which the Ki at Thymidylate kinase [1] amounted to 58 µM. Moreover, in the series with Vero [2], the Activity entry is on record as “Non-toxic”.
With `Cc1cn(Cc2ccc(Br)cc2)c(=O)[nH]c1=O`, in the series with Vero [2], the Activity entry is given as “Non-toxic”.
`NC(=O)CCCCCc1ccc(Cn2cc(Cl)c(=O)[nH]c2=O)cc1`: the Ki on Thymidylate kinase [1] worked out at 26 µM. In the series on Vero [2], the Activity entry is on record as “Non-toxic”.
As for `CCCCCCc1ccc(Cn2cc(Cl)c(=O)[nH]c2=O)cc1`, the result in series [8] was inactive. Further, the Activity entry with Vero [2] was “Non-toxic”.
`Cc1cn(Cc2ccc(CCCCC(N)=O)cc2)c(=O)[nH]c1=O`: at Thymidylate kinase [1], the Ki came out at 55 µM. The Activity entry in the series with Vero [2] is “Non-toxic”.
In the case of `O=C(O)CCCCc1ccc(Cn2cc(Br)c(=O)[nH]c2=O)cc1`, the inhibitory constant (Ki) at Thymidylate kinase [1] was found to be 38 µM. The Activity result in the series on Vero [2] is “Non-toxic”.
On to `Cc1cn(Cc2ccc(/C=C/C(N)=O)cc2)c(=O)[nH]c1=O`, for which the Ki at Thymidylate kinase [1] was 195 µM. Also, in the series with Vero [2], the Activity result is “Non-toxic”.
For `COC(=O)CCCc1ccc(Cn2cc(Cl)c(=O)[nH]c2=O)cc1`, the inhibitory constant (Ki) on Thymidylate kinase [1] came to 59 µM. Besides, the Activity entry in the series with Vero [2] is recorded as “Non-toxic”.
`CCCCc1ccc(Cn2cc(Br)c(=O)[nH]c2=O)cc1`: the outcome in series [8] was inactive. Further, the Activity entry in the series on Vero [2] is listed as “Non-toxic”.
Consider `NC(=O)CCCCCc1ccc(Cn2cc(Br)c(=O)[nH]c2=O)cc1`, for which, at Thymidylate kinase [1], the Ki was determined as 19.5 µM. In the series with Vero [2], the Activity result is reported as “Non-toxic”.
As to `COC(=O)CCCc1ccc(Cn2cc(Br)c(=O)[nH]c2=O)cc1`, at Thymidylate kinase [1], the inhibition constant Ki turned out to be 52 µM. In the series on Vero [2], the Activity result is listed as “Non-toxic”.
As to `Cc1cn([C@H]2C[C@H](O)[C@@H](CO)O2)c(=O)[nH]c1=O` [DOXRIBTIMINE], the Activity result with Vero [2] is “Non-toxic”.
Regarding `Cc1cn(Cc2ccc(C#CCCCC(=O)O)cc2)c(=O)[nH]c1=O`, the Ki on Thymidylate kinase [1] amounted to 96 µM. The Activity result in the series with Vero [2] is “Non-toxic”.
For the molecule `NC(=O)CCCc1ccc(Cn2cc(Br)c(=O)[nH]c2=O)cc1`, the Ki at Thymidylate kinase [1] stood at 39 µM. Also, the outcome in series [6] was inactive. Further, in the series with Vero [2], the Activity result is reported as “Non-toxic”.
Regarding `NC(=O)CCCc1ccc(Cn2ccc(=O)[nH]c2=O)cc1`, the result in series [3] was inactive. Moreover, the Activity entry in the series with Vero [2] is “Non-toxic”.
`O=C(O)CCCc1ccc(Cn2cc(Cl)c(=O)[nH]c2=O)cc1`: the inhibitory constant (Ki) on Thymidylate kinase [4] was 790 µM. In addition, the Ratio Ki in series [5] worked out at 120. For the same molecule, in the series on Vero [2], the Activity entry is reported as “Non-toxic”.
For `CCCCCCc1ccc(Cn2cc(Br)c(=O)[nH]c2=O)cc1`, the outcome in series [8] was inactive. In addition, the Activity entry with Vero [2] was “Non-toxic”.
In the case of `Cc1cn(Cc2ccc(CCCC(=O)O)cc2)c(=O)[nH]c1=O`, the results for the inhibitory constant (Ki) at Thymidylate kinase [1] and at Thymidylate kinase [4] were 13 µM and 252 µM, respectively. Besides, the Ratio Ki in series [5] turned out to be 19.
On to `O=C(O)CCCCc1ccc(Cn2cc(Cl)c(=O)[nH]c2=O)cc1`, for which the Ki at Thymidylate kinase [1] was 16 µM; at Thymidylate kinase [4], 122 µM. In series [5], the Ratio Ki is 7.6. The Activity entry in the series with Vero [2] is “Non-toxic”.
On to `Cc1cn(Cc2ccc(CCCC(N)=O)cc2)c(=O)[nH]c1=O`, for which the Ki on Thymidylate kinase [1] was 112 µM. In addition, the Activity result with Vero [2] is given as “Non-toxic”.
For `Cc1cn(Cc2ccc(CCCCCC(N)=O)cc2)c(=O)[nH]c1=O` the same measures were 26.5 µM and “Non-toxic”.
For the molecule `NC(=O)CCCCc1ccc(Cn2cc(Br)c(=O)[nH]c2=O)cc1`, at Thymidylate kinase [1], the inhibition constant Ki is 35 µM. In the series on Vero [2], the Activity result is on record as “Non-toxic”.
With `Cc1cn(Cc2ccc(CCC(=O)O)cc2)c(=O)[nH]c1=O`, the inhibition constant (Ki) at Thymidylate kinase [1] worked out at 55 µM. The Activity result with Vero [2] is given as “Non-toxic”.
For `Cc1cn(Cc2ccc(CCCCO)cc2)c(=O)[nH]c1=O`, the Ki on Thymidylate kinase [1] turned out to be 51 µM. Besides, in the series on Vero [2], the Activity result is recorded as “Non-toxic”.
Consider `Cc1cn(Cc2ccc(C#CCCO)cc2)c(=O)[nH]c1=O`, for which, at Thymidylate kinase [1], the Ki was 70 µM. In addition, the Activity result with Vero [2] is reported as “Non-toxic”.
Consider `O=c1[nH]c(=O)n([C@H]2C[C@H](O)[C@@H](CO)O2)cc1Cl` [CHLORODEOXYURIDINE], for which, on Thymidylate kinase [1], the Ki was 10 µM.
As for `CCCCc1ccc(Cn2cc(Cl)c(=O)[nH]c2=O)cc1`, in series [8], the outcome was inactive. In the series with Vero [2], the Activity result is listed as “Non-toxic”.
On to `Cc1cn(Cc2ccc(CCCCCC(=O)O)cc2)c(=O)[nH]c1=O`, for which the Ki at Thymidylate kinase [1] was 47 µM. In addition, the Activity entry with Vero [2] is listed as “Non-toxic”.
Consider `O=C(O)CCCCCc1ccc(Cn2cc(Br)c(=O)[nH]c2=O)cc1`, for which the Ki on Thymidylate kinase [1] amounted to 34 µM; at Thymidylate kinase [4], 92 µM. In series [5], the Ratio Ki was 3. Besides, the Activity entry in the series with Vero [2] is “Non-toxic”.
